Assays:
[1] = molecular target: T1, Neuropeptide Y receptor type 5 (Homo sapiens, UniProt Q15761); assay: Displacement of [125I]PYY from human recombinant neuropeptide Y5 receptor expressed in thymidine kinase deficient […]; type: cell-based
T1 sequence (Q15761 whole entry): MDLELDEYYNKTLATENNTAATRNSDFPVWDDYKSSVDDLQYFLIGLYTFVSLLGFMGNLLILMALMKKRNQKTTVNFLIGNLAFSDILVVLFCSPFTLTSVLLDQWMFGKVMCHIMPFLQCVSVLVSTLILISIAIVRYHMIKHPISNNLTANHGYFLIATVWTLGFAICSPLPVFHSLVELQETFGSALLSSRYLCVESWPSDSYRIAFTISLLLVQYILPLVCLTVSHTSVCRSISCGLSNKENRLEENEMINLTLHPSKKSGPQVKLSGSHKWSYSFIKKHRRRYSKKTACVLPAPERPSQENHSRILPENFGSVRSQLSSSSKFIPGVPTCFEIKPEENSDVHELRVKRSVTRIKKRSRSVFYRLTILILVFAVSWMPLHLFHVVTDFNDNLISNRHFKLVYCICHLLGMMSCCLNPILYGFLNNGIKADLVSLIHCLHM

[2] = molecular target: T1, Neuropeptide Y receptor type 5; assay: Antagonist activity at human recombinant neuropeptide Y5 receptor expressed in CHO cells coexpressing Gqi5 assessed as inhibition of neuropeptide Y-induced increase in intracellular calcium concentration; type: functional, cell-based
Outline: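 Human recombinant Y5 receptor co-expressed with Gqi5 in CHO cells. Cells stimulated with 100 nM NPY. Antagonism read as inhibition of the NPY-evoked intracellular Ca2+ rise, reported as IC50.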

[3] = molecular target: T2, Neuropeptide Y receptor type 1 (Homo sapiens, UniProt P25929); assay: Inhibition of human neuropeptide Y1 receptor
T2 sequence (P25929 whole entry): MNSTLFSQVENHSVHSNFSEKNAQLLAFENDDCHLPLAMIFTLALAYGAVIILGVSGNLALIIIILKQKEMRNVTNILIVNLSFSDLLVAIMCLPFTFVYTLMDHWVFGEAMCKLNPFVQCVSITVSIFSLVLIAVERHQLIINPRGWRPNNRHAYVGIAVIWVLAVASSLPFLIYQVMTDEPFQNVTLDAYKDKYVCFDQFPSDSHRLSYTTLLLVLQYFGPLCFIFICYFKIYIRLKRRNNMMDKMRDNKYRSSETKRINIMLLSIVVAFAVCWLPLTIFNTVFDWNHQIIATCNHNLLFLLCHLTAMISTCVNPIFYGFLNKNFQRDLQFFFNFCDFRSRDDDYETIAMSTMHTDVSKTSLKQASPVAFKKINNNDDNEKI

[4] = molecular target: T3, Neuropeptide Y receptor type 2 (Homo sapiens, UniProt P49146); assay: Inhibition of human neuropeptide Y2 receptor
T3 sequence (P49146 whole entry): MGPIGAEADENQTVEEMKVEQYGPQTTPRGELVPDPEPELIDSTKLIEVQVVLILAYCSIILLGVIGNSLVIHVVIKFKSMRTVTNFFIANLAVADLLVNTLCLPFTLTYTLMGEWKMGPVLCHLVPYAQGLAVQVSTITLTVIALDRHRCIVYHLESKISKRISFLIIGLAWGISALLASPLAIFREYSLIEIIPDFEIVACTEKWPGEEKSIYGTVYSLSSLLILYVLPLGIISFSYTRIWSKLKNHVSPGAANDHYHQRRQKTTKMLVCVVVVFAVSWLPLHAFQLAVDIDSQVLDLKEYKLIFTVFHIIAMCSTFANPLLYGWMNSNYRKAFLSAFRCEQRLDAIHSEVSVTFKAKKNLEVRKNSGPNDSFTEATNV

[5] = molecular target: Neuropeptide Y receptor type 4 (Homo sapiens, UniProt P50391); assay: Inhibition of human neuropeptide Y4 receptor
[6] = Tmax in Sprague-Dawley rat at 10 mg/kg, po; type: ADME, organism-based; set-up: dose 10 mg/kg, route oral; conditions: in vivo
Outline: (§1)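 SD rats dosed orally with 10 mg/kg, as either the single enantiomer or the racemate; n = 3 animals per dose. Plasma levels of both enantiomers followed over time to build concentration–time profiles, from which PK parameters were taken.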

[7] = Cmax in Sprague-Dawley rat at 10 mg/kg, po; type: ADME, organism-based; set-up: dose 10 mg/kg, route oral; conditions: in vivo; outline: as §1
[8] = Half life in Sprague-Dawley rat at 10 mg/kg, po; type: ADME, organism-based; set-up: dose 10 mg/kg, route oral; conditions: in vivo; outline: as §1
Mus musculus [9] = assay: Toxicity in ICR mouse assessed as gross behavioral adverse effects at 150 mg/kg, po; type: organism-based; set-up: dose 150 mg/kg, route oral; conditions: in vivo
Outline: (§2)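 Mice were given a single oral dose of 150 mg/kg and observed for gross behaviour. The scored signs were psychomotor activity, motor activity, muscle tone, CNS excitation, autonomic responses and reflexes. Deaths were recorded at any time after dosing. This was run as a gross-behaviour screen before the in vivo efficacy studies.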

Mus musculus [10] = assay: Toxicity in ICR mouse assessed as mortality at 150 mg/kg, po; type: organism-based; set-up: dose 150 mg/kg, route oral; conditions: in vivo; outline: as §2
Rattus norvegicus = assay: Inhibition of D-Trp34-NPY-induced food intake in po dosed Sprague-Dawley rat; type: functional, organism-based
[11] = Fraction unbound in Sprague-Dawley rat plasma at 10 mg/kg, po; type: ADME, organism-based; set-up: dose 10 mg/kg, route oral
[12] = Ratio of drug level in brain to plasma in Sprague-Dawley rat at 10 mg/kg, po; type: ADME, organism-based; set-up: dose 10 mg/kg, route oral

Sequence of Neuropeptide Y receptor type 4 (P50391 whole entry): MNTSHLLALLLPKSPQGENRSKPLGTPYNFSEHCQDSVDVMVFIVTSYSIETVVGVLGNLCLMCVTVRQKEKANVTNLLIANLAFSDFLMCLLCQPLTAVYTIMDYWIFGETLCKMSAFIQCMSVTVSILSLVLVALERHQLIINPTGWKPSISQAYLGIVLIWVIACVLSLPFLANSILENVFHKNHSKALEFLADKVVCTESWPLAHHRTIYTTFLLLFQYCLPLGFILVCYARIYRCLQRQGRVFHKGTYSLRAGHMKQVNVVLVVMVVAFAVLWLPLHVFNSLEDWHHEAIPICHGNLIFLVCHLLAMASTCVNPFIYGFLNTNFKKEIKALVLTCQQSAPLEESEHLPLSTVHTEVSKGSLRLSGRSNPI

SMILES	Ki [1] [nM]	IC50 [2] [nM]	further results
CCOc1ccc2c(c1)OC1=C(C(=O)CC(C)(C)C1)C2C1=C(O)CC(C)(C)CC1=O (configuration not stated)	833	–	–
Cc1ccc2c(c1)OC1=C(C(=O)CC(C)(C)C1)C2C1=C(O)CC(C)(C)CC1=O (configuration not stated)	36	111	–
CC1(C)CC(=O)C(C2C3=C(CC(C)(C)CC3=O)Oc3ccccc32)=C(O)C1 (racemic)	33	61	IC50 [3]: > 10000 nM; IC50 [4]: > 10000 nM; IC50 [5]: > 10000 nM; Tmax [6]: 1 h; Cmax [7]: 2400 nM; half-life [8]: 5.2 h; Activity (Mus musculus [9]): Non-toxic; Activity (Mus musculus [10]): Non-toxic; Activity (Rattus norvegicus): Dose-dependent effect
O=C1CC2(CCCCC2)CC(O)=C1C1C2=C(CC3(CCCCC3)CC2=O)Oc2ccccc21 (configuration not stated)	24	109	–
CCc1ccc2c(c1)OC1=C(C(=O)CC(C)(C)C1)C2C1=C(O)CC(C)(C)CC1=O (configuration not stated)	41	–	–
CC1(C)CC(=O)C(C2C3=C(CC(C)(C)CC3=O)Oc3ccc(F)cc32)=C(O)C1 (configuration not stated)	81	–	–
CC1(C)CC(=O)C(C2C3=C(CC(C)(C)CC3=O)Oc3ccc(Cl)cc32)=C(O)C1 (configuration not stated)	197	–	–
CCC1(CC)CC(=O)C(C2C3=C(CC(CC)(CC)CC3=O)Oc3ccccc32)=C(O)C1 (configuration not stated)	20	90	–
CC1(C)CC(=O)C(C2C3=C(CC(C)(C)CC3=O)Oc3cc(Cl)ccc32)=C(O)C1 (configuration not stated)	34	82	–
O=C1CCCC(O)=C1C1C2=C(CCCC2=O)Oc2ccccc21 (configuration not stated)	> 1000	–	–
CC1(C)CC(=O)C([C@H]2C3=C(CC(C)(C)CC3=O)Oc3ccccc32)=C(O)C1	14	34	Tmax [6]: 0.5 h; Cmax [7]: 2500 nM; half-life [8]: 2.7 h; fraction unbound [11]: 0.27; Kp [12]: 0.34; Activity (Rattus norvegicus): Dose-dependent effect
COc1cccc2c1OC1=C(C(=O)CC(C)(C)C1)C2C1=C(O)CC(C)(C)CC1=O (configuration not stated)	2170	–	–
CC1(C)CC(=O)C(C2C3=C(CC(C)(C)CC3=O)Oc3cc(F)ccc32)=C(O)C1 (configuration not stated)	29	63	–
CC1(C)CC(=O)C(C2C3=C(CC(C)(C)CC3=O)Oc3c(F)cccc32)=C(O)C1 (configuration not stated)	34	73	–
COc1ccc2c(c1)OC1=C(C(=O)CC(C)(C)C1)C2C1=C(O)CC(C)(C)CC1=O (configuration not stated)	93	–	–
CC1(C)CC(=O)C(C2C3=C(CC(C)(C)CC3=O)Oc3cc(Br)ccc32)=C(O)C1 (configuration not stated)	36	81	–
CC1(C)CC(=O)C(C2C3=C(CC(C)(C)CC3=O)Oc3c(Cl)cccc32)=C(O)C1 (configuration not stated)	71	–	–
CC1(C)CC(=O)C([C@@H]2C3=C(CC(C)(C)CC3=O)Oc3ccccc32)=C(O)C1	> 1000	343	fraction unbound [11]: 0.1; Kp [12]: 0.1
O=C1CC2(CCCC2)CC(O)=C1C1C2=C(CC3(CCCC3)CC2=O)Oc2ccccc21 (configuration not stated)	17	58	–
COc1ccc2c(c1)C(C1=C(O)CC(C)(C)CC1=O)C1=C(CC(C)(C)CC1=O)O2 (configuration not stated)	590	–	–
O=C1CC2(CCC2)CC(O)=C1C1C2=C(CC3(CCC3)CC2=O)Oc2ccccc21 (configuration not stated)	14	45	–
CC1CC(=O)C(C2C3=C(CC(C)CC3=O)Oc3ccccc32)=C(O)C1 (configuration not stated)	193	–	–
COc1cccc2c1C(C1=C(O)CC(C)(C)CC1=O)C1=C(CC(C)(C)CC1=O)O2 (configuration not stated)	> 1000	–	–

From ChEMBL document CHEMBL1155895, “(9S)-9-(2-hydroxy-4,4-dimethyl-6-oxo-1-cyclohexen-1-yl)-3,3-dimethyl-2,3,4,9-tetrahydro-1H-xanthen-1-one, a selective and orally active neuropeptide Y Y5 receptor antagonist” (J Med Chem, 2008)
